Measured values as given in ChEMBL document CHEMBL5346861, “Designing quinoline-isoniazid hybrids as potent anti-tubercular agents inhibiting mycolic acid biosynthesis” (Eur J Med Chem, 2022).
≈ marks a conversion by molar mass, not a printed value. Calls of active or inactive are those of the source. The calls are words filed in the database; no cut-off is given here.

Experiments:
[1] = system: Mycobacterium tuberculosis; test: Antimycobacterial activity against Mycobacterium tuberculosis mc2 6230 assessed as inhibition of bacterial growth measured after 7 days by broth dilution method; assay type: functional; details: mc2 6230, 168 h, time 7 day
Outline: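 Pantothenate auxotroph carrying empty pMV261. 2-fold serial dilutions, 37 °C, no agitation, 7 days. MIC99 is the lowest concentration with no turbidity change. DMSO vehicle control.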

[2] = system: Mycobacterium tuberculosis; test: Antimycobacterial activity against Mycobacterium tuberculosis H37Rv assessed as inhibition of bacterial growth; assay type: functional
[3] = system: Mycobacterium tuberculosis; test: Antimycobacterial activity against Mycobacterium tuberculosis mc2 6230 assessed as reduction in log10 CFU at 5 times of MIC measured after 3 days by time-killing kinetics assay; assay type: functional; details: time 3 day
Outline: (§1)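 Exposed to 1x, 5x or 20x MIC at 37 °C for up to 6 days. Serial dilutions plated on 7H10/OADC/pantothenate and colonies counted after 3 weeks. Mean of four independent experiments in technical triplicate, with SD. DMSO negative control.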

[4] = system: Mycobacterium marinum; test: Antimycobacterial activity against Mycobacterium marinum M strain assessed as inhibition of bacterial growth measured after 6 days by broth dilution method; assay type: functional; details: 144 h, time 6 day
Outline: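 MIC99 by 2-fold serial broth dilution in 7H9 with 10% OADC and 0.025% tyloxapol. Inoculum 5.10⁶ CFU/mL. Incubated without agitation at 30 °C, scored for no turbidity change after 6 days. DMSO vehicle control.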

[5] = system: Mycobacteroides abscessus; test: Antimycobacterial activity against Mycobacterium abscessus CIP104536 smooth variant assessed as inhibition of bacterial growth measured after 4 days by broth dilution method; assay type: functional; details: CIP104536, 96 h, time 4 day
Outline: (§2)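 MIC99 by CLSI broth 2-fold serial dilution in CaMHB. Inoculum 5.10⁶ CFU/mL. Incubated at 30 °C and read by turbidity after 4 days. DMSO vehicle control, INH reference.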

[6] = system: Mycobacteroides abscessus; test: Antimycobacterial activity against Mycobacterium abscessus CIP104536 rough variant assessed as inhibition of bacterial growth measured after 4 days by broth dilution method; assay type: functional; details: CIP104536, 96 h, time 4 day; outline: as §2
[7] = system: Mycobacterium tuberculosis; test: Antimycobacterial activity against Mycobacterium tuberculosis mc2 6230 assessed as reduction in log10 CFU at 1 time of MIC measured after 6 days by time-killing kinetics assay; assay type: functional, organism-based; details: time 6.0 day; outline: as §1
[8] = system: Mycobacterium tuberculosis; test: Antimycobacterial activity against Mycobacterium tuberculosis mc2 6230 assessed as reduction in log10 CFU at 20 times of MIC measured after 6 days by time-killing kinetics assay; assay type: functional; details: time 6 day; outline: as §1
[9] = Cytotoxicity against human THP-1 cells assessed as reduction in cell viability measured after 24 hrs by resazurin staining based analysis; assay type: toxicity
Outline: (§3)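 THP-1 monocytes differentiated with 20 ng/mL PMA for 48 hrs at 1×10^5 cells/well. Compounds added by serial dilution from 100 µg/mL for 24 or 72 hrs at 37 °C and 5% CO₂. Resazurin 10% for 4 hrs, fluorescence at ex 540/em 590 nm. Mean of three independent experiments in triplicate. INH and RFB reference drugs.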

[10] = Cytotoxicity against human THP-1 cells assessed as reduction in cell viability measured after 72 hrs by resazurin staining based analysis; assay type: toxicity; outline: as §3
[11] = Selectivity index, […] Mycobacterium tuberculosis H37Rv to CC50 for cytotoxicity against human THP-1 cells; assay type: toxicity, cell-based; details: read-out: Selectivity Index
[12] = Selectivity index, […] Mycobacterium marinum M strain to CC50 for cytotoxicity against human THP-1 cells; assay type: toxicity, cell-based; details: read-out: Selectivity Index
[13] = Selectivity index, […] Mycobacterium abscessus CIP104536 smooth variant to CC50 for cytotoxicity against human THP-1 cells; assay type: toxicity, cell-based; details: read-out: Selectivity Index
[14] = Selectivity index, […] Mycobacterium abscessus CIP104536 rough variant to CC50 for cytotoxicity against human THP-1 cells; assay type: toxicity, cell-based; details: read-out: Selectivity Index
[15] = system: Mycobacterium tuberculosis; test: Antimycobacterial activity against Mycobacterium tuberculosis mc2 6230 assessed as inhibition of bacterial growth at 1 ug/ml measured after 7 days by broth dilution method; assay type: functional, organism-based; details: dose 1.0 µg/ml, time 7.0 day
[16] = system: Mycobacterium tuberculosis; test: Inhibition of mycolic acid biosynthesis in Mycobacterium tuberculosis mc2 6230 assessed as decrease in alpha-mycolic acid incubated for 15 mins followed by 14C-labeled acetate addition measured after 7 hrs by TLC analysis; assay type: functional, organism-based; details: time 435.0 min
[17] = system: Mycobacterium tuberculosis; test: Inhibition of mycolic acid biosynthesis in Mycobacterium tuberculosis mc2 6230 assessed as decrease in methoxy-mycolic acid incubated for 15 mins followed by 14C-labeled acetate addition measured after 7 hrs by TLC analysis; assay type: functional, organism-based; details: time 435.0 min
[18] = system: Mycobacterium tuberculosis; test: Inhibition of mycolic acid biosynthesis in Mycobacterium tuberculosis mc2 6230 assessed as decrease in keto-mycolic acid incubated for 15 mins followed by 14C-labeled acetate addition measured after 7 hrs by TLC analysis; assay type: functional, organism-based; details: time 435.0 min
[19] = system: Vero; test: Cytotoxicity against African green monkey Vero cells assessed as reduction in cell viability measured after 24 hrs by resazurin staining based analysis; assay type: toxicity; details: chlorocebus sabaeus
Outline: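 Vero cells in RPMI 1640 with 10% FCS, 2×10^4 cells/well, adhered overnight at 37 °C and 5% CO₂. Compounds added at 100 to 0.78 µg/mL for 24 hrs. 10% resazurin added for 4 hrs, fluorescence read at ex 540/em 590 nm.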

SMILES	MIC [1] [µg/mL]	MIC [4] [µg/mL]	MIC [5] [µg/mL]	MIC [6] [µg/mL]	further results
O=C(N/N=C/c1ccc(OCc2cn(CCNc3ccnc4cc(Cl)ccc34)nn2)cc1)c1cccnc1	> 200	–	–	–	–
COc1cc(/C=N/NC(=O)c2cccnc2)ccc1OCc1cn(CCNc2ccnc3cc(Cl)ccc23)nn1	> 200	–	–	–	–
O=C(N/N=C/c1ccccc1)c1ccncc1 [N'-BENZYLIDENE ISONICOTINOHYDRAZIDE]	–	–	–	–	MIC [2]: 0.05 µg/mL (≈ 0.222 µM)
O=C(N/N=C/c1ccc(OCc2cn(CCCNc3ccnc4cc(Cl)ccc34)nn2)cc1)c1cccnc1	> 200	–	–	–	–
COc1cc(/C=N/NC(=O)c2ccncc2)ccc1OCc1cn(-c2ccnc3cc(Cl)ccc23)nn1	0.5 (≈ 0.973 µM)	> 200	> 200	> 200	Activity [3]: 2 log10CFU/ml; Activity [7]: Active; Activity [8]: ~3 log10CFU/ml; CC50 at 24 h [9]: > 100 µg/mL; CC50 at 72 h [10]: > 100 µg/mL; selectivity ratio [11]: > 200; selectivity ratio [12]: > 200; selectivity ratio [13]: > 200; selectivity ratio [14]: > 200; Activity [15]: Active
COc1cc(/C=N/NC(=O)c2cccnc2)ccc1OCc1cn(-c2ccnc3cc(Cl)ccc23)nn1	> 200	–	–	–	–
COc1cc(/C=N/NC(=O)c2cnccn2)ccc1OCc1cn(-c2ccnc3cc(Cl)ccc23)nn1	> 200	–	–	–	–
O=Cc1ccc(OCc2cn(-c3ccnc4cc(Cl)ccc34)nn2)cc1	> 200	–	–	–	–
O=Cc1ccc(OCc2cn(CCNc3ccnc4cc(Cl)ccc34)nn2)cc1	> 200	–	–	–	–
COc1cc(C=O)ccc1OCc1cn(CCNc2ccnc3cc(Cl)ccc23)nn1	> 200	–	–	–	–
COc1cc(/C=N/NC(=O)c2cnccn2)ccc1OCc1cn(CCCNc2ccnc3cc(Cl)ccc23)nn1	> 200	–	–	–	–
NNC(=O)c1ccncc1 [ISONIAZID]	0.05 (≈ 0.365 µM)	25 (≈ 182 µM)	> 200	> 200	inhibition [16]: Dose-Dependent Effect; inhibition [17]: Dose-Dependent Effect; inhibition [18]: Dose-Dependent Effect
O=C(N/N=C/c1ccccc1-n1cc(CN2CCN(c3ccnc4cc(Cl)ccc34)CC2)nn1)c1cnccn1	> 200	–	–	–	–
COc1cc(/C=N/NC(=O)c2ccncc2)ccc1OCc1cn(CCNc2ccnc3cc(Cl)ccc23)nn1	0.5 (≈ 0.898 µM)	> 200	> 200	> 200	Activity [3]: 2 log10CFU/ml; Activity [7]: Active; Activity [8]: ~3 log10CFU/ml; CC50 at 24 h [9]: > 100 µg/mL; Activity [19]: Non-Toxic; CC50 at 72 h [10]: 73 µg/mL (≈ 131 µM); Activity [15]: Active
O=Cc1ccc(OCc2cn(CCCNc3ccnc4cc(Cl)ccc34)nn2)cc1	50 (≈ 119 µM)	200 (≈ 474 µM)	> 200	> 200	–
O=C(N/N=C/c1ccc(OCc2cn(CCNc3ccnc4cc(Cl)ccc34)nn2)cc1)c1ccncc1	0.5 (≈ 0.949 µM)	200 (≈ 380 µM)	> 200	> 200	Activity [3]: 2 log10CFU/ml; Activity [7]: Active; Activity [8]: ~3 log10CFU/ml; CC50 at 24 h [9]: > 100 µg/mL; Activity [19]: Non-Toxic; CC50 at 72 h [10]: 34 µg/mL (≈ 64.5 µM); Activity [15]: Active
